In ChEMBL document CHEMBL1944636, “Inhibition of hepatitis C virus NS5B polymerase by S-trityl-L-cysteine derivatives” (Eur J Med Chem, 2012):
Activity calls are given as the source filed them. The calls are words filed in the database; no cut-off is given here.

Columns and labels:
Hepatitis C virus [1] = assay: Inhibition of HCV genotype 1b recombinant N-His-tagged NS5B Cdelta21 polymerase expressed in Escherichia coli DH5alpha using [alpha-32P]UTP at 100 uM after 60 mins by liquid scintillation counting; parameters: species or system Hepatitis C virus subtype 1b; settings: for inhibition at 100 µM: DH5-alpha, 1 h
Summary of the method: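 Primer-dependent elongation with 100 ng NS5BCΔ21 in 20 mM Tris-HCl pH 7.0, 100 mM NaCl, 100 mM Na-glutamate, 1 mM MnCl₂, 0.25 μM polyrA/U₁₂, 20 μM UTP plus [α-³²P]UTP. Compound at 100 μM, 60 min at 30 °C. TCA/pyrophosphate stop, GF-B filter capture, scintillation counting. Percent of DMSO control, at least two independent measurements in duplicate.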

Hepatitis C virus [2] = assay: Inhibition of HCV genotype 1b NS5B polymerase expressed in BHK cells at 100 uM after 42 hrs by luciferase reporter gene assay; parameters: species or system Hepatitis C virus subtype 1b
Summary of the method: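 Intracellular NS5B RdRp activity was read in BHK-NS5B-FRLuc reporter cells, 1 × 10⁴/well, treated 42 h with 100 μM compound or 1% DMSO at 37 °C, 5% CO2. Dual-Glo luciferase read-out; inhibition is percent reduction of Renilla-to-firefly luminescence ratio against DMSO controls. Three independent experiments in duplicate.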

[3] = Cytotoxicity against hamster BHK cells assessed as cell viability at 100 uM after 42 hrs by luciferase reporter gene assay; assay type: cell-based, Mesocricetus auratus; settings: read-out: Activity
Summary of the method: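 BHK-NS5B-FRLuc reporter cells (DMEM, 10% FBS, 1 mg/mL G418, 10 μg/mL blasticidin) were plated at 1 × 10⁴/well with 100 μM compound or 1% DMSO for 42 h. Viability was taken as firefly luciferase level versus DMSO controls using Dual-Glo read-out. Three independent experiments in duplicate.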

[4] = Cytotoxicity against human HuH7 cells assessed as cell viability at 100 uM after 42 hrs by MTS assay; assay type: cell-based, Huh-7; settings: read-out: Activity
Summary of the method: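 Viability of Huh7/Rep-Feo1b replicon cells was measured by colorimetric MTS read-out after 42 h with 100 μM compound. Cells were seeded at 1 × 10⁴/well, DMSO was 1.0% final, and culture was at 37 °C, 5% CO2. Values relative to DMSO controls, three independent experiments in duplicate.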

Hepatitis C virus [5] = assay: Inhibition of HCV genotype 1b recombinant N-His-tagged NS5B Cdelta21 polymerase expressed in Escherichia coli DH5alpha using [alpha-32P]UTP after 60 mins by liquid scintillation counting; parameters: species or system Hepatitis C virus subtype 1b; settings: DH5-alpha, 1 h
Summary of the method: (§1)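 NS5BCΔ21 (genotype 1b, N-His, from E. coli DH5α, Ni-NTA purified), 100 ng, elongates polyrA/U₁₂ with 20 μM UTP/[α-³²P]UTP and 1 mM MnCl₂ at pH 7.0, 60 min at 30 °C. Counted on filters by scintillation. IC50 from nonlinear fits of 8–12 concentrations in duplicate, two independent experiments.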

Hepatitis C virus [6] = assay: Antiviral activity against HCV genotype 1b infected in human HuH7/Rep-Feo1b cells assessed as inhibition of viral replication at 100 uM after 42 hrs by luciferase reporter gene assay; assay type: functional, Hepacivirus hominis; settings: Huh-7, 42 h
Summary of the method: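 Huh7/Rep-Feo1b replicon cells (DMEM, 10% FCS, 0.5 mg/mL G418, 37 °C, 5% CO2) seeded at 1 × 10⁴/well and exposed to 100 μM compound or DMSO for 42 h, 1.0% DMSO final. Replication was read as firefly luciferase signal relative to DMSO controls. Mean of three independent experiments in duplicate.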

[7] = Inhibition of HCV NS5B polymerase; parameters: species or system Hepacivirus hominis; summary of the method: as §1

| SMILES | inhibition at 100 µM (Hepatitis C virus [1]) [%] | also measured |
| --- | --- | --- |
| CSc1ccc(C(SCCN)(c2ccccc2)c2ccccc2)cc1 | 24 |  |
| CC(C)(C)c1ccc(C(SC[C@H](N)C(=O)O)(c2ccccc2)c2ccccc2)cc1 | 22.6 |  |
| CC(C)(SC(c1ccccc1)(c1ccccc1)c1ccccc1)[C@@H](N)C(=O)O | 82.8 | inhibition at 100 µM (Hepatitis C virus [2]): 85.4%; viability at 42 h, 100 µM [3]: 100%; viability at 42 h, 100 µM [4]: 72.6%; IC50 (Hepatitis C virus [5]): 22.3 µM; inhibition at 100 µM (Hepatitis C virus [6]): 89.5% |
| CCCc1ccc(C(SCCN)(c2ccccc2)c2ccccc2)cc1 | 27.4 |  |
| NCCSC(c1ccccc1)(c1ccccc1)c1ccc(-c2ccccc2)cc1 | 36 |  |
| CC(C)C(SC[C@H](N)C(=O)O)(c1ccccc1)c1ccccc1 | 22.5 |  |
| N[C@@H](CSC(c1ccccc1)(c1ccccc1)c1ccc(Br)cc1)C(=O)O | 20.2 |  |
| CCCCc1ccc(C(SC(C)(C)[C@H](N)C(=O)O)(c2ccccc2)c2ccccc2)cc1 | 22 |  |
| N[C@H](CSC(c1ccccc1)(c1ccccc1)c1ccccc1)C(=O)O | 17 |  |
| CSc1ccc(C(SC[C@H](N)C(=O)O)(c2ccccc2)c2ccccc2)cc1 | 44.3 |  |
| CCCc1ccc(C(SC[C@H](N)C(=O)O)(c2ccccc2)c2ccccc2)cc1 | 36.9 |  |
| CC(C)c1ccc(C(SC[C@H](N)C(=O)O)(c2ccccc2)c2ccccc2)cc1 | 31.2 |  |
| NCCSC(c1ccccc1)(c1ccccc1)c1ccc(I)cc1 | 36.7 |  |
| CCC(C)C(SC[C@H](N)C(=O)O)(c1ccccc1)c1ccccc1 (stereo partly drawn) | 34 |  |
| Cc1ccc(C(SCCN)(c2ccccc2)c2ccccc2)cc1 | 31.7 |  |
| N[C@@H](CSC(c1ccccc1)(c1ccccc1)c1ccc(Cl)cc1)C(=O)O | 28.3 |  |
| NCCSC(c1ccccc1)(c1ccccc1)c1ccc2ccccc2c1 | 33.3 |  |
| CC(C)(SC(c1ccccc1)(c1ccccc1)c1ccccc1)[C@H](N)C(=O)O | 76.7 | inhibition at 100 µM (Hepatitis C virus [2]): 84.3%; viability at 42 h, 100 µM [3]: 100%; viability at 42 h, 100 µM [4]: 74.1%; IC50 (Hepatitis C virus [5]): 24.6 µM; inhibition at 100 µM (Hepatitis C virus [6]): 91.2% |
| CCCOc1ccc(C(SC[C@H](N)C(=O)O)(c2ccccc2)c2ccccc2)cc1 | 14 |  |

| SMILES | inhibition at 100 µM (Hepatitis C virus [1]) [%] | also measured |
| --- | --- | --- |
| CCCCCc1ccc(C(SC[C@H](N)C(=O)O)(c2ccccc2)c2ccccc2)cc1 | 28.3 |  |
| N[C@@H](CSC(c1ccccc1)(c1ccccc1)c1ccc(C(=O)O)cc1)C(=O)O | 30.9 |  |
| N[C@@H](CSC1(c2ccc(Cl)cc2)c2ccccc2-c2ccccc21)C(=O)O |  | pIC50 [7]: 4.33 |
| N[C@@H](CSC(c1ccccc1)(c1ccccc1)c1ccc2ccccc2c1)C(=O)O | 14.7 |  |
| CCCCCCc1ccc(C(SC[C@H](N)C(=O)O)(c2ccccc2)c2ccccc2)cc1 | 16.1 |  |
| CN(C)[C@@H](CSC(c1ccccc1)(c1ccccc1)c1ccccc1)C(=O)O | 17.2 |  |
| CCC(CC)C(SC[C@H](N)C(=O)O)(c1ccccc1)c1ccccc1 | 33.1 |  |
| N[C@@H](CSC(c1ccccc1)(c1ccccc1)c1ccc(C(F)(F)F)cc1)C(=O)O | 43.5 |  |
| N[C@@H](CSC(c1ccccc1)(c1ccccc1)c1ccccc1)C(=O)O [S-TRITYL-L-CYSTEINE] | 12.6 |  |
| CCc1ccc(C(SC[C@H](N)C(=O)O)(c2ccccc2)c2ccccc2)cc1 | 36.8 |  |
| CCCCc1ccc(C(SC[C@H](N)C(=O)O)(c2ccccc2)c2ccccc2)cc1 | 60 | IC50 (Hepatitis C virus [5]): 39.7 µM |
| CCCOc1ccc(C(SC(C)(C)[C@H](N)C(=O)O)(c2ccccc2)c2ccccc2)cc1 |  | inhibition (Hepatitis C virus [1]; Hepatitis C virus subtype 1b): inactive |
| N[C@@H](CSC(c1ccccc1)(c1ccccc1)c1cccs1)C(=O)O | 23.4 |  |
| N[C@@H](CSC(c1ccccc1)(c1ccccc1)c1ccc(-c2ccccc2)cc1)C(=O)O | 22.4 |  |
| Cc1ccc(C(SC[C@H](N)C(=O)O)(c2ccccc2)c2ccccc2)cc1 | 23.1 |  |
| CCc1ccc(C(SCCN)(c2ccccc2)c2ccccc2)cc1 | 28.7 |  |
| N[C@@H](CSC(c1ccccc1)(c1ccccc1)c1ccc(C2CCCCC2)cc1)C(=O)O | 20.5 |  |
| CCCC(SC[C@H](N)C(=O)O)(c1ccccc1)c1ccccc1 | 19.1 |  |
